For one compound, inhibition, Activity and IC50 results are on record in ChEMBL document CHEMBL5661979, “Pharmacological inhibition of BMK1 suppresses tumor growth through promyelocytic leukemia protein” (Cancer Cell, 2010).

A short description of data set [1]: Inhibition of MST4/YSK1 in human HeLa cells lysate at 2 uM pre incubated for 15 mins followed by ATP acyl phosphate probe addition and measured after 10 mins by LC-MS/MS analysis relative to control. The settings on record: 25 min, condition cancer.
Data set [2] can be described thus: Toxicity in C57Bl/6 mouse assessed as effect on urea nitrogen level at 50 mg/kg, ip for 14 days (reference value: 22 mg/dl). As to conditions: in vivo, 336 h, time 14 day. It is filed as organism-based.
The target in data set [3] is T1, Phosphatidylinositol 5-phosphate 4-kinase type-2 gamma (Homo sapiens) (UniProt Q8TBX8).
T1 sequence (whole entry): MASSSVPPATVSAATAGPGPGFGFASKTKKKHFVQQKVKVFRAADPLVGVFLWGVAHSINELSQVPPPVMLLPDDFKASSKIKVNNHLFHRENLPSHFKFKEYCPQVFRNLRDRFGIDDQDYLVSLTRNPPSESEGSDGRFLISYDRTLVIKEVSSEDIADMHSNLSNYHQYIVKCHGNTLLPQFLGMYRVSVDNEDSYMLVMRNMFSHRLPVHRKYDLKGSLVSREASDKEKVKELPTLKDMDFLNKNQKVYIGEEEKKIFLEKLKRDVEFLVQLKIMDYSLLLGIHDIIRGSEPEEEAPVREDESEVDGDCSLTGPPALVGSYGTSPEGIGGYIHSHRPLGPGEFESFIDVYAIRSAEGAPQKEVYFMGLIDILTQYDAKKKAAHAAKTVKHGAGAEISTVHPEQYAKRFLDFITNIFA
Description: Inhibition of PIP5K2C LIP1 site in human HeLa cells lysate at 2 uM pre incubated for 15 mins followed by ATP acyl phosphate probe addition and measured after 10 mins by LC-MS/MS analysis relative to control. It is filed as subcellular. As to conditions: time 25.0 min.

The target of data set [4] is DNA-dependent protein kinase catalytic subunit (Homo sapiens, UniProt P78527). The data set can be described thus: Inhibition of PRKDC in human HeLa cells lysate pre incubated for 15 mins followed by ADP acyl phosphate probe addition and measured after 10 mins by LC-MS/MS analysis. It is filed as subcellular.
Data set [5] concerns the target Ribosomal protein S6 kinase alpha-5 (Homo sapiens, UniProt O75582). Description: Inhibition of MSK1 domain 1 in human HeLa cells lysate at 50 uM pre incubated for 15 mins followed by ADP acyl phosphate probe addition and measured after 10 mins by LC-MS/MS analysis relative to control. The format is subcellular. As to conditions: time 25.0 min.
The target in data set [6] is EKC/KEOPS complex subunit TP53RK (Homo sapiens, UniProt Q96S44). Description: Inhibition of PRPK in human HeLa cells lysate pre incubated for 15 mins followed by ADP acyl phosphate probe addition and measured after 10 mins by LC-MS/MS analysis. It is filed as subcellular.
Data set [7] deals with T2, EKC/KEOPS complex subunit TP53RK (Homo sapiens) (UniProt Q96S44).
T2 sequence (whole entry): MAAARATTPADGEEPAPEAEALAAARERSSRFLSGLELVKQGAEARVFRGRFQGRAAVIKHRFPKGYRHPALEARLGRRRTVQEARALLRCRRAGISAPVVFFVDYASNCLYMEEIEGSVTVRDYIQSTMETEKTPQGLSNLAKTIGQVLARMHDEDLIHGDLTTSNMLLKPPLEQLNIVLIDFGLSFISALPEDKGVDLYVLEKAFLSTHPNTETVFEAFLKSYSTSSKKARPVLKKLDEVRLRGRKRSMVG
Description: Inhibition of PRPK in human HeLa cells lysate at 50 uM pre incubated for 15 mins followed by ADP acyl phosphate probe addition and measured after 10 mins by LC-MS/MS analysis relative to control. The settings on record: time 25.0 min. The format is subcellular.

The target of data set [8] is Serine/threonine-protein kinase PLK4 (Homo sapiens) (UniProt O00444). Description: Inhibition of recombinant Flag-tagged PLK4 (unknown origin) expressed in HEK293 cells at 0.08 to 10 uM in presence of 32P-gamma-ATP. It is filed as cell-based. The settings on record: dose 0.08-10 µM.
Data set [9] has as its target Phosphatidylinositol 4-kinase beta (Homo sapiens, UniProt Q9UBF8). Description: Inhibition of PIK4CB in human HeLa cells lysate at 10 uM pre incubated for 15 mins followed by ADP acyl phosphate probe addition and measured after 10 mins by LC-MS/MS analysis relative to control. The format is subcellular. As to conditions: time 25.0 min.
In the next data set the target is Activated CDC42 kinase 1 (Homo sapiens, UniProt Q07912). The data set can be described thus: Inhibition of ACK1 in human HeLa cells lysate at 10 uM pre incubated for 15 mins followed by ADP acyl phosphate probe addition and measured after 10 mins by LC-MS/MS analysis relative to control. The format is subcellular. As to conditions: time 25.0 min. The gist of the method: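 HeLa cell lysates (5 mg/mL total protein) were preincubated with inhibitor at 0, 0.8, 2, 10 or 50 μM for 15 min. ATP or ADP acylphosphate probe was then added (5 μM final) for 10 min, and reactions were stopped with urea. Up to four fragment ions per kinase probe-peptide were quantified by targeted MS. % inhibition was taken relative to untreated lysate. Run in duplicate.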

The target in data set [10] is Calcium/calmodulin-dependent protein kinase type II subunit delta (Homo sapiens, UniProt Q13557). Description: Inhibition of CamK2d in human HeLa cells lysate at 50 uM pre incubated for 15 mins followed by ADP acyl phosphate probe addition and measured after 10 mins by LC-MS/MS analysis relative to control. As to conditions: time 25.0 min. The format is subcellular.

For data set [11], the target named is Phosphatidylinositol 4-kinase alpha (Homo sapiens, UniProt P42356). Description: Inhibition of PIK4CA in human HeLa cells lysate at 50 uM pre incubated for 15 mins followed by ATP acyl phosphate probe addition and measured after 10 mins by LC-MS/MS analysis relative to control. As to conditions: time 25.0 min. It is filed as subcellular.
For a further data set, the target named is PKC alpha and beta-2 (Homo sapiens, UniProt P17252+P05771). Description: Inhibition of PKCalpha/beta in human HeLa cells lysate pre incubated for 15 mins followed by ATP acyl phosphate probe addition and measured after 10 mins by LC-MS/MS analysis. The format is subcellular.
Data set [12] in a line: Inhibition of NEK6/7 in human HeLa cells lysate pre incubated for 15 mins followed by ATP acyl phosphate probe addition and measured after 10 mins by LC-MS/MS analysis. It is filed as subcellular.
The target of data set [13] is Mitogen-activated protein kinase 7 (Mus musculus) (UniProt Q9WVS8). Description: Inhibition of BMK1 in mouse MEF cells assessed as increase in p21 protein expression at 5 uM incubated for 16 hrs by Western blot analysis. It is filed as cell-based. The gist of the method: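 Pml+/+ or Pml−/− MEFs treated ±5 μM inhibitor for 16 h. Lysates western blotted for p21, quantified by densitometry and normalized to GAPDH, relative to untreated Pml+/+ MEF set as 1. n = 3, ±SEM.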

In data set [14] the target is MAP/microtubule affinity-regulating kinase 3 (Homo sapiens, UniProt P27448). The data set can be described thus: Inhibition of MARK3 in human HeLa cells lysate pre incubated for 15 mins followed by ATP acyl phosphate probe addition and measured after 10 mins by LC-MS/MS analysis. The format is subcellular.

The source made the active and inactive calls. The rule behind the calls is not given here.

Sequence of Ribosomal protein S6 kinase alpha-5 (O75582 whole entry, looked up, the tested form may be a part): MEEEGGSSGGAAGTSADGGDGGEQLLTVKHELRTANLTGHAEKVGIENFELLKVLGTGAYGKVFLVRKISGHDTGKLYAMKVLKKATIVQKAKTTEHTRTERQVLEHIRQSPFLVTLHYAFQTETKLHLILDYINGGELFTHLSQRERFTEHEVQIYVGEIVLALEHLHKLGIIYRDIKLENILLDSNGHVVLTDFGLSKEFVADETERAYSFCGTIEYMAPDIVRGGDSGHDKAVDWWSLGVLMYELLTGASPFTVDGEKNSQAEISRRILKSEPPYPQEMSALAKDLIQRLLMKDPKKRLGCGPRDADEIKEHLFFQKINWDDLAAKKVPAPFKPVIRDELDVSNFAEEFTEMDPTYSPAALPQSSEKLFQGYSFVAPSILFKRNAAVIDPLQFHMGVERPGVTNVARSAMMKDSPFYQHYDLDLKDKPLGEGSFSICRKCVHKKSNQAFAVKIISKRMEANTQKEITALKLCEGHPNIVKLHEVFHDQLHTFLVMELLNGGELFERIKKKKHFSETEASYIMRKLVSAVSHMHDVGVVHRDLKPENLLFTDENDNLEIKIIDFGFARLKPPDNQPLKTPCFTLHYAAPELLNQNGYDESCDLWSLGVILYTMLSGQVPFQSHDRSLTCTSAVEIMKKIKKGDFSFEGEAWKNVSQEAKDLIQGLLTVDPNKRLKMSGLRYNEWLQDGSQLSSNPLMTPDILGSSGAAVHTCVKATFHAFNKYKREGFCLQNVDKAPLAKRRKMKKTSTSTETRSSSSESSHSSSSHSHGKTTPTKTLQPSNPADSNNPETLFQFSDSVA
Sequence of Phosphatidylinositol 4-kinase alpha (P42356 whole entry, looked up): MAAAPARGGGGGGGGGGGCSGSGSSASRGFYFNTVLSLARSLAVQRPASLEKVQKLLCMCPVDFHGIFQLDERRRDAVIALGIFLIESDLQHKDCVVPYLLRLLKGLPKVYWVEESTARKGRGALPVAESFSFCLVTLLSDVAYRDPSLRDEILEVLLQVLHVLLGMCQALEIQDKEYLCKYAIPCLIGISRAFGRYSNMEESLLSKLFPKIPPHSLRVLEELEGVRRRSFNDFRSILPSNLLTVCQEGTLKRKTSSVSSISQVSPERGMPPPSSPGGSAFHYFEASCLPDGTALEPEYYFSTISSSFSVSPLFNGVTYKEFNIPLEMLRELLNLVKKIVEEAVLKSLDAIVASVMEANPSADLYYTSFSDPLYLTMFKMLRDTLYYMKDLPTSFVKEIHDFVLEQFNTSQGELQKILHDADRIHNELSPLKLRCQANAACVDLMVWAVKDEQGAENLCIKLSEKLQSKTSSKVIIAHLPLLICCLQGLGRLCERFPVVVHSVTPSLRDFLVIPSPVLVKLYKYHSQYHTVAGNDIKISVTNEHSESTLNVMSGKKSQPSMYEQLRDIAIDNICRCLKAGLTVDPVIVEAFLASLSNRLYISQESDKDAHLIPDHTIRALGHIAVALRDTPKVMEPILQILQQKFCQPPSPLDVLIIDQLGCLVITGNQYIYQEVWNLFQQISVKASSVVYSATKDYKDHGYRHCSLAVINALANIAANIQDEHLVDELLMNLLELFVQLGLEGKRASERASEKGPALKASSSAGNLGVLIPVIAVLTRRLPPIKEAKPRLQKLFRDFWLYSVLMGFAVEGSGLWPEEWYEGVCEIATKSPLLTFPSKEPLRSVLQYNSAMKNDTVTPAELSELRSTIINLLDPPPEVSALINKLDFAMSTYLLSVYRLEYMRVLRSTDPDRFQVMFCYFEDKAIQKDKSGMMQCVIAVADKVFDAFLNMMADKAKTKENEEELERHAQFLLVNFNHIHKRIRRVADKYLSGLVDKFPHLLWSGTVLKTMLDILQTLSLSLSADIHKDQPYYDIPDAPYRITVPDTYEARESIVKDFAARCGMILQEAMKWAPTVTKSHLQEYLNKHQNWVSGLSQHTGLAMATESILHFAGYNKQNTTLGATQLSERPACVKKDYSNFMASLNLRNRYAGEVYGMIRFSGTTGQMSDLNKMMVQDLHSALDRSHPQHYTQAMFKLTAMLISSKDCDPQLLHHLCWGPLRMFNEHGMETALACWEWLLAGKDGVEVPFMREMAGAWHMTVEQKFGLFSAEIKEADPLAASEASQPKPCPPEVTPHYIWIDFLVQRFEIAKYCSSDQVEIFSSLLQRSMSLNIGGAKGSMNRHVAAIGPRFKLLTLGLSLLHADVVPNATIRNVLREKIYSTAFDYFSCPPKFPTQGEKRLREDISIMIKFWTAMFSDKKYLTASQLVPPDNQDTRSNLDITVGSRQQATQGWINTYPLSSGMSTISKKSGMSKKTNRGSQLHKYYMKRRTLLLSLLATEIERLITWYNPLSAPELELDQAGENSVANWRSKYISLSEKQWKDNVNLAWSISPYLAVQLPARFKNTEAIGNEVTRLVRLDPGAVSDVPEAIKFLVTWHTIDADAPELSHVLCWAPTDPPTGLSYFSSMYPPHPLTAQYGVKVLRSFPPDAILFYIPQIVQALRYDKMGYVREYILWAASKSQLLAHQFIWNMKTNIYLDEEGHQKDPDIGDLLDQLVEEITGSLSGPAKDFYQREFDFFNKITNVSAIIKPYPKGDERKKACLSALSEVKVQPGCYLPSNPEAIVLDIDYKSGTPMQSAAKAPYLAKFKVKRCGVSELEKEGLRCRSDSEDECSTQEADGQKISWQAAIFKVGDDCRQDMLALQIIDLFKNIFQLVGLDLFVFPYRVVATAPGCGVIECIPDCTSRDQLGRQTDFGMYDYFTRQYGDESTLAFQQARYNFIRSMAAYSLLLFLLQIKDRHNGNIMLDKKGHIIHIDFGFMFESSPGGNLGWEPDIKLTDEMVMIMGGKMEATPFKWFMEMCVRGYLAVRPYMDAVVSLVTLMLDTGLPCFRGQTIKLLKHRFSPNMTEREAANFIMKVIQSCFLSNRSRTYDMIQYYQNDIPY
Sequence of Calcium/calmodulin-dependent protein kinase type II subunit delta (Q13557 whole entry): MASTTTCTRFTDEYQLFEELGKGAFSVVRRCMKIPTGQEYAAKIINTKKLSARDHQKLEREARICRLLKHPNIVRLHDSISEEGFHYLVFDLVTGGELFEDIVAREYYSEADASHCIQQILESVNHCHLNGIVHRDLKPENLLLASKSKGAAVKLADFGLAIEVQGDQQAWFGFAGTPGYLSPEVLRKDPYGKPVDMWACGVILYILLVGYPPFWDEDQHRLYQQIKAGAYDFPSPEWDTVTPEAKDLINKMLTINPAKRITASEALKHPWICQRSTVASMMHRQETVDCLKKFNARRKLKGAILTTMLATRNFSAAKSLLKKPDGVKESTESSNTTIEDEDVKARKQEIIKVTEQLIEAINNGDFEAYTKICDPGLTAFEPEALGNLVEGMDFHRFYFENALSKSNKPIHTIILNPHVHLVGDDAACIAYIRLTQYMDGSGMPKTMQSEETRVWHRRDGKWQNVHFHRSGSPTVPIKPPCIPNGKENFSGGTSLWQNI
Sequence of Activated CDC42 kinase 1 (Q07912 whole entry, looked up, the tested form may be a part): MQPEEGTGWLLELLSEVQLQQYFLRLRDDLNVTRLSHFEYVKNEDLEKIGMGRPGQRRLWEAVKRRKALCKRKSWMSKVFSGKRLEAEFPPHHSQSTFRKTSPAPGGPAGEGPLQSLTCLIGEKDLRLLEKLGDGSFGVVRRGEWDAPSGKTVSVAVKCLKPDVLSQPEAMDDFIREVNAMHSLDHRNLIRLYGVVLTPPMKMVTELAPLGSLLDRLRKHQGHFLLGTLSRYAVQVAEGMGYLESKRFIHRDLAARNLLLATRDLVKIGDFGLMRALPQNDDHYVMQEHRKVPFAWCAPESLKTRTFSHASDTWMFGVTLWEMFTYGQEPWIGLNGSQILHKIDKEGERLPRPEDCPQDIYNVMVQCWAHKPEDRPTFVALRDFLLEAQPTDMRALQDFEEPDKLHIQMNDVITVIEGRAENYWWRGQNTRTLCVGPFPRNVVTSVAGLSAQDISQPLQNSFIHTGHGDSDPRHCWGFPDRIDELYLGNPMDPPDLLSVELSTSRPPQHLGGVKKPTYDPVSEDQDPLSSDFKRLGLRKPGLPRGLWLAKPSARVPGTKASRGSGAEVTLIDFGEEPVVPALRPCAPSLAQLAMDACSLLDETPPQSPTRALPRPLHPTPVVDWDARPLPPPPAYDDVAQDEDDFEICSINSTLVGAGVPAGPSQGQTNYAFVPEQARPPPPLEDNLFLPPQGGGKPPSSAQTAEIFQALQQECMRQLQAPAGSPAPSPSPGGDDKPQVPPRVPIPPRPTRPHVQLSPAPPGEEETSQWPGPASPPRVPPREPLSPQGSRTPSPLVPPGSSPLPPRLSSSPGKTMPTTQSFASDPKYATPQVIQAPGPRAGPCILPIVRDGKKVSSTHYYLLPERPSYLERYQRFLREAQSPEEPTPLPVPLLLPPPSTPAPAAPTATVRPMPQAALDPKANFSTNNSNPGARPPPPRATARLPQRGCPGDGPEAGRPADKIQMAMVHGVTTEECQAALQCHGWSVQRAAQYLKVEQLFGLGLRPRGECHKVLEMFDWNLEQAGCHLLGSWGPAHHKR

On to `CCOc1cc(N2CCC(O)CC2)ccc1Nc1ncc2c(n1)N(C)c1ccccc1C(=O)N2C`, for which, in data set [1], the inhibition (usually the change of the read-out against control, counted positive when it falls) at 2 µM is -6.9%. The Activity in [2] stood at 31 mg/dL. The inhibition in data set [3] was -3.7%; in data set [5], 6.4%; in data set [7], 15.7%; in data set [9], 1.1%; at Activated CDC42 kinase 1 it was 37%; in [10], 10.3%. For the same compound, the inhibition in data set [11] worked out at 58%. For the same compound, the IC50 – broadly, the concentration at which inhibition is half-maximal – in [4] was over 50 µM; in data set [6], over 50 µM; on PKC alpha and beta-2, over 50 µM; in [12], over 50 µM; in [14] it was over 50 µM. In addition, the inhibition result in data set [8] and in data set [13] was “Active” throughout.
